One series relates to C57BL/6 mice. The series is described as follows: APAP-induced ALF model validation. The series is classed as in vivo, mouse. The conditions noted are these: APAP 500 mg/kg i.p. In short, it runs like this:
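Male C57BL/6 mice were housed under SPF conditions with a 12-hour/12-hour light/dark cycle at 22°C and 45 to 60% humidity. APAP was dissolved in physiological saline by heating at 50°C and given intraperitoneally to induce acute liver failure.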

The target in the next series is P-selectin. The conditions noted are these: read-out: natural PSGL-1 binding to P-selectin (Kd); ref [23]; cited from earlier work.

This is an account of results in article PMC11887798 (Science Advances, 2025).

For orientation: Kd means the constant that tells how readily two partners part at equilibrium.

As to `CC(=O)Nc1ccc(O)cc1` [APAP, acetaminophen], in the series with C57BL/6 mice (n = 6), the “serum ALT and AST” value is “rising rapidly within 12 hours and peaking at 24 hours”. In the series with C57BL/6 mice (within 72 hours, n = 10), the mortality of mice result is “over 50%”.

B1: PSGL-1: natural P-selectin ligand on neutrophils (protein, UniProt Q14242 42-412, looked up)
P-selectin glycoprotein …: QATEYEYLDYDFLPETEPPEMLRNSTDTTPLTGPGTPESTTVEPAARRSTGLDAGGAVTELTTELANMGNLSTDSAAMEIQTTQPAATEAQTTQPVPTEAQTTPLAATEAQTTRLTATEAQTTPLAATEAQTTPPAATEAQTTQPTGLEAQTTAPAAMEAQTTAPAAMEAQTTPPAAMEAQTTQTTAMEAQTTAPEATEAQTTQPTATEAQTTPLAAMEALSTEPSATEALSMEPTTKRGLFIPFSVSSVTHKGIPMAASNLSVNYPVGAPDHISVKQCLLAILILALVATIFFVCTVVLAVRLSRKGHMYPVRNYSPTEMVCISSLLPDGGEGPSATANGGLSKAKSPGLTPEPREDREGDDLTLHSFLP
For the molecule B1, the Kd at P-selectin is 320 nM.
